The term IC50 denotes the concentration that gives 50% inhibition.

Results on 19 compounds are retold here after ChEMBL document CHEMBL5143713, “Multitarget, Selective Compound Design Yields Potent Inhibitors of a Kinetoplastid Pteridine Reductase 1” (J Med Chem, 2022).

For data set [1], the system named is 786-0. The experiment in a line: Mitochondrial toxicity in human 786-0 cells at 10 uM incubated with compound for 6 hrs followed by incubation with MitoTracker Red chloromethyl-X-rosamine dye for 45 mins by imaging analysis relative to control. Type of data set: cell-based. The following applies: 786-0, 6 h. The essentials:
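Tested at 10 μM. 786-O cells kept in RPMI-1640 with 2 mM glutamine, 10% FCS, streptomycin 100 μg/mL and penicillin G 100 U/mL. Mitochondrial toxicity read as MitoTracker Red (chloromethyl-X-rosamine) uptake by high-content imaging.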

For data set [2], the system named is human DHFR versus Trypanosoma brucei PTR1. The experiment in a line: Selectivity index, ratio of IC50 for human DHFR to IC50 for Trypanosoma brucei PTR1. Type of data set: toxicity. The following applies: read-out: Ratio IC50.
The test system of data set [3] is human DHFR versus Leishmania major DHFR. The experiment in a line: Selectivity index, ratio of IC50 for human DHFR to IC50 for Leishmania major DHFR. Type of data set: toxicity. The note with it: read-out: Ratio IC50.
For data set [4], the target named is T1, Pteridine reductase, putative (Trypanosoma brucei, UniProt Q581W1).
T1 sequence (Q581W1 whole entry): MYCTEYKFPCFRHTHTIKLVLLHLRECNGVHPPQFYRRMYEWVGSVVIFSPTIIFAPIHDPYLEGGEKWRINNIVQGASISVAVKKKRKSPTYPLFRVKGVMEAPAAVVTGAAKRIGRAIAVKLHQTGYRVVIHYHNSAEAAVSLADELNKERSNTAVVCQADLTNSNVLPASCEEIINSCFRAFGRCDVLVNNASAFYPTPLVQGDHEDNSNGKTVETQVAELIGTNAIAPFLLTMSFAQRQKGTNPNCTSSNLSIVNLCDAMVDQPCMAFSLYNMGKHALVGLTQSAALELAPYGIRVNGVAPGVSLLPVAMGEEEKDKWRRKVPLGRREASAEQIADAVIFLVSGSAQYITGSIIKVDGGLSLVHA
As to the kind of experiment: Inhibition of recombinant Trypanosoma brucei PTR1 expressed in Escherichia coli BL21 (DE3) cells using H2B as substrate in presence of cytochrome c and NADPH by envision multilabel reader.

Data set [5] addresses T2, Pteridine reductase 1 (Leishmania major, UniProt Q01782).
T2 sequence (Q01782 whole entry): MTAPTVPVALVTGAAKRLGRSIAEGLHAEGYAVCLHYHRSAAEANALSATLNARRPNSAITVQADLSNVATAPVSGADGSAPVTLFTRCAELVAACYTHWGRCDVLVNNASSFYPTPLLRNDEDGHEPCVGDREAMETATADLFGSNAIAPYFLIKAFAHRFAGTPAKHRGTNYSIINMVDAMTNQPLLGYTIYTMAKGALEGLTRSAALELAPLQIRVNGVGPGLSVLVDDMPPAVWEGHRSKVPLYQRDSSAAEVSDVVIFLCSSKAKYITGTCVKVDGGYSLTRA
The experiment in a line: Inhibition of recombinant Leishmania major PTR1 expressed in Escherichia coli BL21 (DE3) cells using H2B as substrate in presence of cytochrome c and NADPH by envision multilabel reader.

The subject of data set [6] is human DHFR versus Leishmania major PTR1. The experiment in a line: Selectivity index, ratio of IC50 for human DHFR to IC50 for Leishmania major PTR1. Type of data set: toxicity. The note with it: read-out: Ratio IC50.
The subject of data set [7] is human DHFR versus Trypanosoma brucei DHFR. The experiment in a line: Selectivity index, ratio of IC50 for human DHFR to IC50 for Trypanosoma brucei DHFR. Type of data set: toxicity. The note with it: read-out: Ratio IC50.
Data set [8] concerns the target Bifunctional dihydrofolate reductase-thymidylate synthase (Trypanosoma brucei brucei, UniProt Q27783). As to the kind of experiment: Inhibition of recombinant Trypanosoma brucei DHFR-TS expressed in Escherichia coli BL21 (DE3) cells using dihydrofolate as substrate in presence of NADPH by spectrophotometric analysis.
The target in data set [9] is T3, Dihydrofolate reductase (Homo sapiens, UniProt P00374).
T3 sequence (P00374 whole entry): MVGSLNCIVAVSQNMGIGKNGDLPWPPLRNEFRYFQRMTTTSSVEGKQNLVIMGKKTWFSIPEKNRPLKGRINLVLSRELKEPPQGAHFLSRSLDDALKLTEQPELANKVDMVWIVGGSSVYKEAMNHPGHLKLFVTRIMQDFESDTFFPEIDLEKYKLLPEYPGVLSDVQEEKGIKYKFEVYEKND
The experiment in a line: Inhibition of recombinant human DHFR expressed in Escherichia coli BL21 (DE3) cells using dihydrofolate as substrate in presence of NADPH by spectrophotometric analysis. Type of data set: toxicity.

Data set [10] has as its target Bifunctional dihydrofolate reductase-thymidylate synthase (Leishmania major, UniProt P07382). The experiment in a line: Inhibition of recombinant Leishmania major DHFR-TS expressed in Escherichia coli BL21 (DE3) cells using dihydrofolate as substrate in presence of NADPH by spectrophotometric analysis.
The test system of data set [11] is A549. As to the kind of experiment: Cytotoxicity against human A549 cells at 10 uM measured after 48 hrs by Celltiter-Glo assay relative to control. The following applies: a549, 48 h. Type of data set: toxicity, cell-based. The method, boiled down: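 Tested at 10 μM. A549 cells grown in DMEM with 10% FCS, streptomycin 100 μg/mL and penicillin G 100 U/mL. Viability read as cellular ATP by CellTiter-Glo luminescence.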
On the technique in general: In ATP-based viability assays light output follows the ATP content of the culture.

Bifunctional dihydrofolate reductase-thymidylate synthase (Leishmania major, UniProt P07382), sequence (P07382 whole entry): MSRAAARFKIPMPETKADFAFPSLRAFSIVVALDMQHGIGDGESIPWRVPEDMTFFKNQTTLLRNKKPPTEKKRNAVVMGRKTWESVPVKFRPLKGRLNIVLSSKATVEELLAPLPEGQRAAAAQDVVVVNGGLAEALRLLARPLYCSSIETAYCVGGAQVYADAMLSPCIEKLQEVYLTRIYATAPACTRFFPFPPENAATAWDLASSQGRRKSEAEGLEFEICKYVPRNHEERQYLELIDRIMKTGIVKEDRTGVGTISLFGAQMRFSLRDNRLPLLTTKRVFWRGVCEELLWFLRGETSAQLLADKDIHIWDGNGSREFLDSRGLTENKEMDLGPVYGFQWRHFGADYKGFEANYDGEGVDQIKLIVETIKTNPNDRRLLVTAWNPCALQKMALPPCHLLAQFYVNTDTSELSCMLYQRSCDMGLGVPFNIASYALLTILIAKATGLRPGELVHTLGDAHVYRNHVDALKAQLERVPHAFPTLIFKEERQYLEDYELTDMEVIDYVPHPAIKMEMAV
Bifunctional dihydrofolate reductase-thymidylate synthase (Trypanosoma brucei brucei, UniProt Q27783), sequence (Q27783 whole entry): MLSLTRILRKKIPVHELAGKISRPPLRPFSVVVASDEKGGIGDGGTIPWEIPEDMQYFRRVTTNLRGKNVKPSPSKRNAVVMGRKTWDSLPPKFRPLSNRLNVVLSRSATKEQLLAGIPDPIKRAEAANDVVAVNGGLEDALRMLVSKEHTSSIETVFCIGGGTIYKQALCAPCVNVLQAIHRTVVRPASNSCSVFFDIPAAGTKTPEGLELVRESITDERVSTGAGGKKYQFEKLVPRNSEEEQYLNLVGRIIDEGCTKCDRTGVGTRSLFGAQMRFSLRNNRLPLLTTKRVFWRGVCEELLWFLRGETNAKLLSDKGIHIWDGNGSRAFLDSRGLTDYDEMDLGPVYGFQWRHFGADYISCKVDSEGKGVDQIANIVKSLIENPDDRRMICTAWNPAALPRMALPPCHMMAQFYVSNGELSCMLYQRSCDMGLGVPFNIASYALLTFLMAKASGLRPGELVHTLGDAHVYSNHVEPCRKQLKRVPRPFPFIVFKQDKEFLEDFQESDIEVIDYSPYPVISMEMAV

As to `COc1ccc(CNC(=O)c2ccc(CNCc3cnc4nc(N)nc(N)c4n3)cc2)cc1OC`, in data set [1], the Activity was determined as 0%. The selectivity ratio in data set [2] amounted to 455; in data set [3], 1; in data set [6], 64; in [7] it was 2. Further, the figures for the IC50 in [4] and in data set [5] were 220 nM and 1570 nM, respectively.

Consider `CCOC(=O)C1CCN(C(=O)c2ccc(N(C)Cc3cnc4nc(N)nc(N)c4n3)cc2)CC1`, for which the Activity in data set [1] is 0%. Further, the selectivity ratio is 300 in data set [2], 90 in data set [3], 27 in data set [6] and 1 in data set [7]. The half-inhibitory concentration (IC50) in data set [8] was determined as 9000 nM; in [4], 40 nM; in data set [9] it was 12000 nM; in data set [10], 130 nM; in data set [5], 450 nM.

In the case of `COC(=O)C1CCN(C(=O)c2ccc(SCc3cnc4nc(N)nc(N)c4n3)nc2)CC1`, the Activity in data set [1] worked out at 20%. Also, the selectivity ratio in data set [2] turned out to be 89000; in [3], 10; in [6], 1480; in data set [7], 37. For the same compound, the IC50 was found to be 2400 nM in [8]; 1 nM in data set [4]; 89000 nM in data set [9]; 9360 nM in data set [10]; 60 nM in [5].

Consider `COc1cc(Oc2ccc(CNCc3cnc4nc(N)nc(N)c4n3)cc2)cc(OC)c1OC`, for which the Activity in [1] is reported as 0%; in [11], 100%. In addition, the selectivity ratio came to 286 in data set [2], 1 in data set [3], 588 in data set [6] and 1 in data set [7]. In addition, the half-maximal inhibitory concentration (IC50) in [4] turned out to be 350 nM; in data set [5], 170 nM.

In the case of `Nc1nc(N)c2nc(C(=O)NCc3cccc(C(F)(F)F)c3)cnc2n1`, the values for the Activity in [1] and in [11] were 0% and 100%, respectively. The selectivity ratio in data set [2] was found to be 10000; in [3], 1; in data set [6], 303; in data set [7], 1. Moreover, the half-maximal inhibitory concentration (IC50) in [4] was determined as 10 nM; in data set [5] it was 330 nM.

Turning to `NC(=O)C1CCN(C(=O)c2ccc(NCc3cnc4nc(N)nc(N)c4n3)cc2)CC1`, the Activity in [1] and in data set [11] was 0% in each case. Further, the results for the concentration for half-maximal inhibition (IC50) in data set [8], in data set [4] and in data set [10] were 2900 nM, 820 nM and 1110 nM, respectively.

Consider `COC(=O)C1CCN(C(=O)c2ccc(N(C)Cc3cnc4nc(N)nc(N)c4n3)cc2)CC1`, for which the Activity in data set [1] is listed as 0%; in data set [11], 100%. In addition, the IC50 in data set [8] was found to be 270 nM; in data set [4] it was 50 nM; in data set [9], 44000 nM; in data set [10], 260 nM.

As for `COC(=O)C1CCN(C(=O)c2ccc(NCc3cnc4nc(N)nc(N)c4n3)cc2)CC1`, the results for the Activity in [1] and in [11] were 0% and 100%, respectively. The IC50 in [8] was determined as 20500 nM; in data set [4] it was 110 nM; in data set [9] it was 51000 nM; in [10], 620 nM.

As to `Nc1nc(N)c2nc(CNCc3ccc(Oc4ccccc4)cc3)cnc2n1`, the Activity in data set [1] was determined as 0%. Besides, the selectivity ratio in [2] was 526; in data set [3], 1; in data set [6], 102; in [7], 1. Also, the half-inhibitory concentration (IC50) in [4] stood at 190 nM; in [5] it was 980 nM.

As for `COC(=O)C1CCN(C(=O)c2ccc(NCc3cnc4nc(N)nc(N)c4n3)cn2)CC1`, in data set [1], the Activity stood at 0%. Moreover, the 50% inhibitory concentration (IC50) was 2570 nM in data set [8], 550 nM in [4], 60000 nM in data set [9] and 1360 nM in [10].

In the case of `CCN(Cc1cnc2nc(N)nc(N)c2n1)c1ccc(C(=O)N2CCC(C(=O)OC)CC2)cc1`, the figures for the Activity in data set [1] and in data set [11] were 0% and 100%, respectively. The results for the selectivity ratio in [2], in [3] and in data set [7] were 48, 9 and 7, respectively. Further, the half-maximal inhibitory concentration (IC50) in data set [8] was 620 nM; in data set [4] it was 90 nM; in [9], 4300 nM; in [10], 460 nM; in data set [5], 13300 nM.

As for `C#CCN(Cc1cnc2nc(N)nc(N)c2n1)c1ccc(C(=O)N2CCC(C(=O)OC)CC2)cc1`, the selectivity ratio in [2] stood at 1950; in data set [3], 110; in [6], 244; in [7], 66. For the same compound, the half-inhibitory concentration (IC50) in [8] worked out at 1180 nM; in data set [4] it was 40 nM; in data set [9], 78000 nM; in data set [10], 710 nM; in [5], 320 nM.

Regarding `Nc1nc(N)c2nc(CNc3ccc(C(=O)N4CCC(C(=O)O)CC4)cc3)cnc2n1`, the Activity in data set [1] and in data set [11] was 0% in each case. Further, the IC50 in [8] was 1380 nM; in data set [4] it was 1720 nM; in data set [10], 600 nM.

Regarding `CCOC(=O)C1CCCN1C(=O)c1ccc(NCc2cnc3nc(N)nc(N)c3n2)cc1` (stereo not drawn), the Activity in data set [1] is 0%. The figures for the selectivity ratio in data set [2], in data set [3] and in data set [7] were 0.08, 8 and 10, respectively. Moreover, the values for the IC50 in [8] and in data set [10] were 980 nM and 1210 nM, respectively.

Consider `COC(=O)C1CCN(C(=O)c2cccc(NCc3cnc4nc(N)nc(N)c4n3)c2)CC1`, for which the selectivity ratio in data set [2] was found to be 393; in data set [3], 2; in data set [6] it was 35; in [7], 3. Moreover, the IC50 is 150 nM in data set [4], 59000 nM in [9] and 1690 nM in data set [5].

In the case of `Nc1nc(N)c2nc(C(=O)NCc3ccccc3)cnc2n1`, the results for the Activity in data set [1] and in [11] were 0% and 100%, respectively. In addition, the selectivity ratio in data set [2] amounted to 10000; in data set [3] it was 1; in [6], 18; in [7] it was 1. For the same compound, the half-maximal inhibitory concentration (IC50) in [4] stood at 10 nM; in [5], 5500 nM.

In the case of `CCOC(=O)C1CCN(C(=O)c2ccc(N(CC)Cc3cnc4nc(N)nc(N)c4n3)cc2)CC1`, the IC50 in data set [8] is 230 nM; in data set [4] it was 1 nM; in [9], 13000 nM; in data set [10] it was 180 nM; in data set [5] it was 100 nM.

`COc1ccc(CNC(=O)c2ccc(CNCc3cnc4nc(N)nc(N)c4n3)cc2)cc1`: in [1], the Activity was found to be 0%. In addition, the selectivity ratio in data set [2] came to 769; in [3], 1; in data set [6], 68; in data set [7], 1. Besides, the IC50 in data set [4] is 130 nM; in data set [5], 1480 nM.

Take `CN(Cc1cnc2nc(N)nc(N)c2n1)c1ccc(C(=O)N2CCCCC2)cc1`: the Activity in [1] is on record as 15%. Moreover, the selectivity ratio in data set [2] worked out at 2980; in data set [3], 15; in data set [6], 213; in data set [7] it was 21. Also, the IC50 in data set [8] was 1450 nM; in [4] it was 10 nM; in data set [10], 2050 nM; in data set [5] it was 140 nM.
